Activity calls are given as the source filed them. The calls are words filed in the database; no cut-off is given here.
How the values were obtained:
[1] = target: T1, Protein deacetylase HDAC6 (Homo sapiens) (UniProt Q9UBN7); assay: Inhibition of HDAC6 in human SH-SY5Y cells transfected with pCAX FLAG APP and pRK5-EGFP-Tau P301L plasmids assessed as inhibition of amyloid beta (1 to 40)-induced Tau P301L mutant phosphorylation at 1 uM after 24 hrs by Western blot analysis
T1 sequence (whole entry): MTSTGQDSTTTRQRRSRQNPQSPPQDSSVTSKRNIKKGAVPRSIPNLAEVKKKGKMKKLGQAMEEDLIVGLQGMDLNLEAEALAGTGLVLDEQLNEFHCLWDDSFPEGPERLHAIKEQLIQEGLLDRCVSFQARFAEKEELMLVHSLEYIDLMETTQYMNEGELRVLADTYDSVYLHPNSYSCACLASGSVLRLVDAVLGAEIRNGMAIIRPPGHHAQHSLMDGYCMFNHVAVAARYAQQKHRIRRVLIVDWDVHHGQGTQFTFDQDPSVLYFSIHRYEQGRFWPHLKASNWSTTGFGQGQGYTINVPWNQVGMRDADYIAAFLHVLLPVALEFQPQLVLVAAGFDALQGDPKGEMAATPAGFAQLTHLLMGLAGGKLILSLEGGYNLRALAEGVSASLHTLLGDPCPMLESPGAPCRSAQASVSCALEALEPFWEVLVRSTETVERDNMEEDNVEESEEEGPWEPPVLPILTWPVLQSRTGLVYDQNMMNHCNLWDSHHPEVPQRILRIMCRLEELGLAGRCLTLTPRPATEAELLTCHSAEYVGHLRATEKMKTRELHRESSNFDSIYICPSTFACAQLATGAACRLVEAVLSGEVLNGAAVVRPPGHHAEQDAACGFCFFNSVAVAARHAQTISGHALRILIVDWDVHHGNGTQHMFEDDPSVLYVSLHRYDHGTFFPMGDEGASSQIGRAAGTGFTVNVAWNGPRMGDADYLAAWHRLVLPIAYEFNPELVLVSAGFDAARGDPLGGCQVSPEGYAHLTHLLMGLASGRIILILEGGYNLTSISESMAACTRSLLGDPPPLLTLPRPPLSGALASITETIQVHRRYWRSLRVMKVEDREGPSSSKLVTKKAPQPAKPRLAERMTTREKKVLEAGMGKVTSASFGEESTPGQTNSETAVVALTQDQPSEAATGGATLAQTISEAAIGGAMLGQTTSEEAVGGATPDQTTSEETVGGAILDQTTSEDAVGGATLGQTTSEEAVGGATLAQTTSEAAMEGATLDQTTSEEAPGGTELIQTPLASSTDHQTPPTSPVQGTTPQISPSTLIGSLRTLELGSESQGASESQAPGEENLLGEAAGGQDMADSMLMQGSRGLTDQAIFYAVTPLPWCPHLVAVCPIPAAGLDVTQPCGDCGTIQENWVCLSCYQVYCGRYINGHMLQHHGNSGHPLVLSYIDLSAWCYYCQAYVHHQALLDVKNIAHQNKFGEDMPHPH

Rattus norvegicus = assay: In vivo inhibition of HDAC6 in Wistar rat brain hippocampal CA1 region assessed as downregulation of scopolamine-mediated increase in Tau phosphorylation at Ser396/Ser404 residues by immunohistochemical analysis; format: functional, organism-based
How it was run: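 Male Wistar rats, 7 weeks old, dosed orally at 25 mg/kg in 1% carboxymethyl cellulose/0.5% Tween 80 once daily. Scopolamine 1 mg/kg i.p. 90 min before test trial (controls excluded). Morris water maze (hidden platform escape latency), elevated plus maze (started at open-arm end, time to closed arm), then CA1 phospho-tau Ser396/Ser404 immunohistochemistry.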

[2] = target: T1, Protein deacetylase HDAC6 (Homo sapiens); assay: Inhibition of HDAC6 in human SH-SY5Y cells transfected with pCAX FLAG APP and pRK5-EGFP-Tau P301L plasmids assessed as suppression of phosphorylated tau P301L mutant-induced apoptosis by measuring accumulation at sub-G1 phase at 0.1 uM after 24 hrs by propidium iodide staining-based flow cytometry (reference value: 22.01%); format: cell-based; parameters: scale not given: the % may be the effect or the level left
Mus musculus = assay: In vivo inhibition of HDAC6 in 3xTg-AD transgenic mouse brain hippocampal CA1 region assessed as downregulation of scopolamine-mediated increase in Tau phosphorylation at Ser404 residue at 50 mg/kg, po administered daily for 3 months by immunohistochemical analysis; format: functional, organism-based
How it was run: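 Female 3xTg-AD mice, standard diet to 6 months of age, then 50 mg/kg orally once daily for three months; memantine 30 mg/kg in water as comparator. Brains removed and hippocampal CA1 sections immunostained for acetyl-α-tubulin and phospho-tau Ser396 and Ser404. Mean ± STD; one-way ANOVA.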

[3] = target: T1, Protein deacetylase HDAC6 (Homo sapiens); assay: Inhibition of HDAC6 in human SH-SY5Y cells assessed as increase in acetylation of alpha-tubulin at 0.1 to 1 uM after 24 hrs by Western blot analysis; format: cell-based
How it was run: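 SH-SY5Y cells in MEM with 10% FBS at 37 °C, 5% CO2, treated 24 h at 0.1–1 µM. Lysates in HEPES/Triton buffer; 20 µg protein run on SDS-PAGE and immunoblotted for acetyl-α-tubulin, α-tubulin, acetyl-histone H3 and histone H3 with ECL detection.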

## COc1ccc(C(=O)c2ccc3c(ccn3Cc3ccc(C(=O)NO)cc3)c2)cc1
[1]
  inhibition: Active
Rattus norvegicus
  inhibition: Active
[2]
  Activity: 13.5%
Mus musculus
  inhibition: Active
[3]
  inhibition: Active

From ChEMBL document CHEMBL4196108, “5-Aroylindoles Act as Selective Histone Deacetylase 6 Inhibitors Ameliorating Alzheimer's Disease Phenotypes” (J Med Chem, 2018)
